The test system of test [1] is Mus musculus. In words: Antiinflammatory activity in mouse model of xylene-induced ear swelling assessed as inhibition of swelling by measuring weight of the ear at 100 mg/kg, ig pretreated for 90 mins followed by xylene challenge and measured after 30 mins relative to control. The conditions noted are these: po, 2 h, time 120 min. The format is functional. In a few lines: (§1)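 Xylene ear swelling in mice. Test compounds 100 mg/kg i.g., naproxen 150 mg/kg i.g., all suspended in 0.5% CMC-Na; vehicle group got CMC-Na alone. 90 min after dosing, 25 ul xylene applied to both surfaces of right ear; left ear unstimulated. Killed 30 min later; 8 mm punches from both ears weighed; swelling taken against left ear weight.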

Test [2] has as its system Mus musculus. In words: Analgesic activity in mouse model of acetic-acid-induced writhing assessed as inhibition of writhing numbers at 70 mg/kg, po pretreated with compound followed by acetic acid challenge and measured after 30 mins relative to control. The conditions noted are these: 0.5 h. The format is functional. Summed up: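 Acetic acid writhing in mice. Oral dosing (70 mg/kg test compounds or limonin; 200 mg/kg aspirin); vehicle controls got 0.5% CMC-Na. 30 min later 0.6% acetic acid, 10 ml/kg i.p. Each animal held in its own box and observed for 15 min; writhing and stretching counted; result as percent change from vehicle writhing controls.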

The test system of test [3] is Mus musculus. The experiment in a line: Antiinflammatory activity in ICR mouse model of carrageenan-induced paw edema assessed as paw edema inhibition rate at 100 mg/kg, po pretreated with compound followed by carrageenan challenge and measured after 4 hrs post-treatment by dial thickness gage. The format is functional. Summed up:
(§2)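 ICR male mice, 8 per group, randomized, acclimated at least one week, 12 h light/dark, 22 ± 1 °C. Dosed intragastrically at 25, 50 or 100 mg/kg; indomethacin 22 mg/kg i.g. as reference; olive oil as vehicle. 30 min later, 1% fresh carrageenan in saline injected subplantar into right hind paw. Paw thickness read by dial gauge before injection and at 1, 2, 3 and 4 h; percent increase over pre-injection value.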
Background: The carrageenan paw model is a standard test of acute inflammation.

Test [4] relates to Mus musculus. The experiment in a line: Antiinflammatory activity in mouse model of xylene-induced ear swelling assessed as inhibition of swelling by measuring weight of the ear at 100 mg/kg, ig pretreated for 90 mins followed by xylene challenge and measured after 30 mins relative to deoxy-limonin. In kind it is functional. The conditions noted are these: time 120 min, 2 h. In a few lines:
as §1

Test [5] deals with Mus musculus. The experiment in a line: Antiinflammatory activity in po dosed ICR mouse model of carrageenan-induced paw edema assessed as paw edema inhibition rate pretreated with compound followed by carrageenan challenge and measured after 4 hrs post-treatment by dial thickness gage. The conditions noted are these: dose mg/kg 25-100, time 4.0 hrs. The format is functional, organism-based. Summed up:
as §2

The subject of test [6] is Mus musculus. In words: Antiinflammatory activity in ICR mouse model of carrageenan-induced paw edema assessed as paw edema inhibition rate at 25 mg/kg, po pretreated with compound followed by carrageenan challenge and measured after 4 hrs post-treatment by dial thickness gage. In kind it is functional. The conditions noted are these: 2 h, dose mg/kg 25-100. In a few lines: as §2

Test [7] relates to Mus musculus. In words: Antiinflammatory activity in ICR mouse model of carrageenan-induced paw edema assessed as paw edema inhibition rate at 25 mg/kg, po pretreated with compound followed by carrageenan challenge and measured after 3 hrs post-treatment by dial thickness gage. The format is functional. Summed up:
as §2

For test [8], the system named is Mus musculus. In words: Antiinflammatory activity in ICR mouse model of carrageenan-induced paw edema assessed as paw edema inhibition rate at 50 mg/kg, po pretreated with compound followed by carrageenan challenge and measured after 3 hrs post-treatment by dial thickness gage. The format is functional. In a few lines:
as §2

The subject of test [9] is Mus musculus. The experiment in a line: Antiinflammatory activity in ICR mouse model of carrageenan-induced paw edema assessed as paw edema inhibition rate at 100 mg/kg, po pretreated with compound followed by carrageenan challenge and measured after 3 hrs post-treatment by dial thickness gage. In kind it is functional. In a few lines:
as §2

Test [10] concerns Mus musculus. In words: Antiinflammatory activity in ICR mouse model of carrageenan-induced paw edema assessed as paw edema inhibition rate at 25 mg/kg, po pretreated with compound followed by carrageenan challenge and measured after 2 hrs post-treatment by dial thickness gage. The format is functional. Summed up:
as §2

The test system of test [11] is Mus musculus. The experiment in a line: Antiinflammatory activity in ICR mouse model of carrageenan-induced paw edema assessed as paw edema inhibition rate at 50 mg/kg, po pretreated with compound followed by carrageenan challenge and measured after 2 hrs post-treatment by dial thickness gage. In kind it is functional. Summed up:
as §2

The subject of test [12] is Mus musculus. The experiment in a line: Antiinflammatory activity in ICR mouse model of carrageenan-induced paw edema assessed as paw edema inhibition rate at 100 mg/kg, po pretreated with compound followed by carrageenan challenge and measured after 2 hrs post-treatment by dial thickness gage. The format is functional. Summed up: as §2
Test [13] deals with Mus musculus. In words: Antiinflammatory activity in ICR mouse model of carrageenan-induced paw edema assessed as paw edema inhibition rate at 25 mg/kg, po pretreated with compound followed by carrageenan challenge and measured after 1 hr post-treatment by dial thickness gage. In kind it is functional. In a few lines:
as §2

Test [14] has as its system Mus musculus. In words: Antiinflammatory activity in ICR mouse model of carrageenan-induced paw edema assessed as paw edema inhibition rate at 50 mg/kg, po pretreated with compound followed by carrageenan challenge and measured after 1 hr post-treatment by dial thickness gage. In kind it is functional. In a few lines:
as §2

For test [15], the system named is Mus musculus. In words: Antiinflammatory activity in ICR mouse model of carrageenan-induced paw edema assessed as paw edema inhibition rate at 100 mg/kg, po pretreated with compound followed by carrageenan challenge and measured after 1 hr post-treatment by dial thickness gage. The format is functional. In a few lines: as §2
The subject of test [16] is Mus musculus. The experiment in a line: Antiinflammatory activity in ICR mouse model of carrageenan-induced paw edema assessed as paw edema inhibition rate at 50 mg/kg, ig pretreated with compound followed by carrageenan challenge and measured after 4 hrs post-treatment by dial thickness gage. The format is functional. The conditions noted are these: po. Summed up: as §2

As for `CC1(C)OC2CCN(Cc3ccc(F)cc3)CC23[C@H]2CC[C@]4(C)C(=CC(=O)O[C@H]4c4ccoc4)[C@]2(C)C(=O)C[C@@H]13` (some centres not stated), the inhibition in vivo at 100 mg/kg in the test on Mus musculus [1] worked out at 28%. In addition, in the test with Mus musculus [2], the inhibition in vivo at 70 mg/kg was found to be 40.3%.

For the compound `COc1cccc(CCNCCC2OC(C)(C)[C@@H]3CC(=O)[C@@]4(C)C5=CC(=O)O[C@@H](c6ccoc6)[C@]5(C)CC[C@@H]4C23CO)c1` (some centres not stated), the inhibition in vivo at 100 mg/kg came to 27.5% with Mus musculus [3]; 51.5% with Mus musculus [1]; 35.3% with Mus musculus [9]; 65.3% in the test with Mus musculus [12]; 59.8% with Mus musculus [15]. Besides, the “fold change (FC)” value with Mus musculus [4] was found to be 5. Further, in the test with Mus musculus [2], the inhibition in vivo at 70 mg/kg worked out at 52.6%. The inhibition entry in the test on Mus musculus [5] is “Dose-dependent effect”. For the same compound, the inhibition in vivo at 25 mg/kg with Mus musculus [6] was 5.43%; with Mus musculus [7], 12%; in the test on Mus musculus [10], 17.6%; in the test with Mus musculus [13] it was 51.5%. Besides, the inhibition in vivo at 50 mg/kg in the test with Mus musculus [8] is 24.1%; in the test on Mus musculus [11] it was 27.3%; in the test with Mus musculus [14] it was 55.6%.

For the compound `CC1(C)O[C@H]2CC(=O)OC[C@@]23[C@H]1CC(=O)[C@@]1(C)C2=CC(=O)O[C@@H](c4ccoc4)[C@]2(C)CC[C@@H]13`, the inhibition in vivo at 100 mg/kg in the test with Mus musculus [1] stood at 11.2%. In the test on Mus musculus [2], the inhibition in vivo at 70 mg/kg was 22.6%.

Take `COc1ccc(CNCCC2OC(C)(C)[C@@H]3CC(=O)[C@]4(C)[C@H](CC[C@@]5(C)[C@H](c6ccoc6)OC(=O)[C@H]6O[C@]654)C23CO)cc1` (some centres not stated): the inhibition in vivo at 100 mg/kg in the test on Mus musculus [3] turned out to be 32%; in the test with Mus musculus [1], 27.3%; in the test with Mus musculus [9], 41.4%; in the test on Mus musculus [12] it was 62%; with Mus musculus [15] it was 54.5%. Also, the inhibition in vivo at 70 mg/kg in the test with Mus musculus [2] amounted to 81.5%. For the same compound, the inhibition result with Mus musculus [5] is “Dose-dependent effect”. For the same compound, the inhibition in vivo at 50 mg/kg in the test with Mus musculus [16] was 15.6%; in the test with Mus musculus [8], 17.5%; with Mus musculus [11] it was 33.3%; in the test on Mus musculus [14], 44.6%. The inhibition in vivo at 25 mg/kg in the test with Mus musculus [6] is 5.75%; in the test on Mus musculus [7], 9.77%; in the test with Mus musculus [10] it was 24.6%; in the test on Mus musculus [13], 43.4%.

As for `COc1cccc(CCNCCC2OC(C)(C)[C@@H]3CC(=O)[C@]4(C)[C@H](CC[C@@]5(C)[C@H](c6ccoc6)OC(=O)[C@H]6O[C@]654)C23CO)c1` (some centres not stated), the inhibition in vivo at 100 mg/kg in the test on Mus musculus [1] is 17%. Further, the inhibition in vivo at 70 mg/kg with Mus musculus [2] came to 58.7%.

Take `CC1(C)O[C@H]2CC(=O)OC[C@]23[C@H]2CC[C@@]4(C)[C@H](c5ccoc5)OC(=O)[C@H]5O[C@]54[C@]2(C)C(=O)C[C@@H]13` [LIMONIN]: in the test with Mus musculus [1], the inhibition in vivo at 100 mg/kg is 14.4%. For the same compound, the inhibition in vivo at 70 mg/kg in the test with Mus musculus [2] was 44.2%. In addition, the values for the inhibition in vivo at 50 mg/kg in the test on Mus musculus [8], in the test on Mus musculus [11] and in the test with Mus musculus [14] were 26.3%, 22% and 57.3%, respectively.

In the case of `CC1(C)OC(CCNCc2ccc(F)cc2)C2(CO)[C@H]3CC[C@@]4(C)[C@H](c5ccoc5)OC(=O)[C@H]5O[C@]54[C@]3(C)C(=O)C[C@@H]12` (some centres not stated), the inhibition in vivo at 100 mg/kg in the test with Mus musculus [1] came to 27.4%. Moreover, the inhibition in vivo at 70 mg/kg in the test on Mus musculus [2] came to 63.8%.

As to `COc1ccc(CN2CCC3OC(C)(C)[C@@H]4CC(=O)[C@@]5(C)C6=CC(=O)O[C@@H](c7ccoc7)[C@]6(C)CC[C@@H]5C34C2)cc1` (some centres not stated), the inhibition in vivo at 100 mg/kg in the test with Mus musculus [1] was determined as 32.5%. Moreover, in the test on Mus musculus [2], the inhibition in vivo at 70 mg/kg was 40%.

As for `CC1(C)OC(CCNCCc2ccc(F)cc2)C2(CO)[C@H]3CC[C@@]4(C)[C@H](c5ccoc5)OC(=O)[C@H]5O[C@]54[C@]3(C)C(=O)C[C@@H]12` (some centres not stated), the inhibition in vivo at 100 mg/kg in the test with Mus musculus [1] stood at 16.1%. Further, the inhibition in vivo at 70 mg/kg with Mus musculus [2] stood at 55.8%.

The inhibition in vivo is the relative decrease from the control value, in per cent.

(Values after ChEMBL document CHEMBL4699426, “A practical synthesis of amino limonin/deoxylimonin derivatives as effective mitigators against inflammation and nociception” (2020).)
